# ChEMBL document CHEMBL4406859, “Antitumor and antiviral activities of 4-substituted 1,2,3-triazolyl-2,3-dibenzyl-L-ascorbic acid derivatives” (Eur J Med Chem, 2019)
# Active and inactive are the calls of the source. No cut-off for these calls is given here.
# Key:
# [1] = test system: HeLa; assay: Antiproliferative activity against human HeLa cells assessed as reduction in cell viability incubated for 72 hrs by MTT assay; type: functional, cell-based
# Procedure, shortened: (§1)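 Cells (ATCC) grown in DMEM with 10 FBS, penicillin/streptomycin, 2 mM glutamine, 37 °C, 5 CO2. 5000 cells/well seeded; after 24 h, freshly prepared dilutions at five concentrations (0.01–100 μM) added for 72 h. MTT read-out; absorbance converted to percentage growth by NIH formulas. Two experiments in quadruplicate; IC50 by linear regression.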
# [2] = test system: A549; assay: Antiproliferative activity against human A549 cells assessed as reduction in cell viability incubated for 72 hrs by MTT assay; type: functional, cell-based; conditions: A549, 72 h; procedure, shortened: as §1
# [3] = Cytotoxicity against dog MDCK cells assessed as minimum cytotoxic concentration by observing alteration in cell morphology incubated for 3 days by microscopic analysis; type: cell-based, Canis lupus familiaris
# [4] = test system: MCF7; assay: Antiproliferative activity against human MCF7 cells assessed as reduction in cell viability incubated for 72 hrs by MTT assay; type: functional, cell-based; conditions: MCF7, 72 h; procedure, shortened: as §1
# [5] = test system: SW-620; assay: Antiproliferative activity against human SW620 cells assessed as reduction in cell viability incubated for 72 hrs by MTT assay; type: functional, cell-based; conditions: SW-620, 72 h; procedure, shortened: as §1
# [6] = test system: HFF; assay: Cytotoxicity against human HFF cells assessed as reduction in cell viability incubated for 72 hrs by MTT assay; type: cell-based; procedure, shortened: as §1
# [7] = test system: Influenza B virus; assay: Antiviral activity against Influenza B virus (B/Ned/537/05) infected in dog MDCK cells assessed as reduction in virus-induced cytopathogenicity incubated for 7 days by MTS assay; type: functional, organism-based; conditions: for EC50: 168 h
# [8] = test system: CFPAC-1; assay: Antiproliferative activity against human CFPAC-1 cells assessed as reduction in cell viability incubated for 72 hrs by MTT assay; type: functional, cell-based; conditions: Homo sapiens, CFPAC-1, 72 h; read-out: IC50; procedure, shortened: as §1
# [9] = test system: HCT-116; assay: Antiproliferative activity against human HCT116cells assessed as reduction in cell viability incubated for 72 hrs by MTT assay; type: functional, cell-based; conditions: HCT-116, 72 h; procedure, shortened: as §1
# [10] = test system: Influenza A virus H3N2; assay: Antiviral activity against Influenza A virus (A/HK/7/87(H3N2)) infected in dog MDCK cells assessed as reduction in virus-induced cytopathogenicity incubated for 7 days by MTS assay; type: functional, organism-based; conditions: A/Hong Kong/7/1987(H3N2); for EC50: 168 h
# [11] = test system: Influenza A virus; assay: Antiviral activity against Influenza A virus (A/Ned/378/05(H1N1)) infected in dog MDCK cells assessed as reduction in virus-induced cytopathogenicity incubated for 7 days by microscopic analysis; type: functional, organism-based
# [12] = test system: MDCK; assay: (§2) Cytotoxicity against dog MDCK cells assessed as reduction in cell viability incubated for 3 days by coulter counter method; type: cell-based, Canis lupus familiaris; conditions: mdck, 72 h
# [13] = test system: Influenza A virus; assay: Antiviral activity against Influenza A virus (A/Ned/378/05(H1N1)) infected in dog MDCK cells assessed as reduction in virus-induced cytopathogenicity incubated for 7 days by MTS assay; type: functional, organism-based; conditions: for EC50: Influenza A virus, A/Ned/378/05(H1N1), MDCK, 168 h
# [14] = test system: Influenza A virus H3N2; assay: Antiviral activity against Influenza A virus (A/HK/7/87(H3N2)) infected in dog MDCK cells assessed as reduction in virus-induced cytopathogenicity incubated for 7 days by microscopic analysis; type: functional, organism-based; conditions: A/Hong Kong/7/1987(H3N2); for EC50: 168 h
# [15] = test system: Influenza B virus; assay: Antiviral activity against Influenza B virus (B/Ned/537/05) infected in dog MDCK cells assessed as reduction in virus-induced cytopathogenicity incubated for 7 days by microscopic analysis; type: functional, organism-based; conditions: for EC50: 168 h
# [16] = test system: HepG2; assay: Antiproliferative activity against human HepG2 cells assessed as reduction in cell viability incubated for 72 hrs by MTT assay; type: functional, cell-based; conditions: HepG2, 72 h; procedure, shortened: as §1
# [17] = test system: MCF7; assay: Downregulation of NOS2 in human MCF7 cells at cytotoxic IC50 incubated for 24 and 48 hrs by Western blot analysis; type: functional, cell-based
# [18] = test system: MCF7; assay: Induction of apoptosis in human MCF7 cells assessed as necrotic cells at 2 times of cytotoxic IC50 incubated for 24 hrs by annexin V staining based inverted phase contrast fluorescence microscopy (reference value: 0.84 %); type: functional
# [19] = test system: MCF7; assay: Induction of apoptosis in human MCF7 cells assessed as late apoptotic cells at 2 times of cytotoxic IC50 incubated for 24 hrs by annexin V staining based inverted phase contrast fluorescence microscopy (reference value: […]); type: functional
# [20] = test system: Human coronavirus 229E; assay: Antiviral activity against Human coronavirus 229E infected in human HELF cells assessed as reduction in virus-induced cytopathogenicity incubated for 7 days by microscopic analysis; type: functional, organism-based
# [21] = test system: MCF7; assay: Induction of apoptosis in human MCF7 cells assessed as early apoptotic cells at 2 times of cytotoxic IC50 incubated for 48 hrs by annexin V staining based inverted phase contrast fluorescence microscopy (reference value: 0 %); type: functional
# [22] = test system: MCF7; assay: Induction of apoptosis in human MCF7 cells assessed as late apoptotic cells at 2 times of cytotoxic IC50 incubated for 48 hrs by annexin V staining based inverted phase contrast fluorescence microscopy (reference value: 10.60 %); type: functional
# [23] = test system: Human adenovirus 2; assay: Antiviral activity against Human adenovirus 2 infected in human HELF cells assessed as reduction in virus-induced cytopathogenicity incubated for 7 days by microscopic analysis; type: functional, organism-based
# [24] = test system: Human alphaherpesvirus 1; assay: Antiviral activity against Herpes simplex virus 1 KOS infected in human HELF cells assessed as reduction in virus-induced cytopathogenicity incubated for 7 days by microscopic analysis; type: functional, organism-based; conditions: strain KOS
# [25] = Cytotoxicity against human HELF cells assessed as minimum cytotoxic concentration by observing alteration in cell morphology incubated for 3 days by microscopic analysis; type: cell-based; conditions: HELF cells
# Procedure, shortened: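 Read-out is the minimum cytotoxic concentration (MCC): the lowest compound concentration giving a microscopically detectable change in cell morphology. Measured on confluent human embryonic lung (HEL) fibroblast cultures exposed to a range of compound concentrations.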
# [26] = test system: Human alphaherpesvirus 2; assay: Antiviral activity against Herpes simplex virus 2 G infected in human HELF cells assessed as reduction in virus-induced cytopathogenicity incubated for 7 days by microscopic analysis; type: functional, organism-based
# [27] = test system: Human alphaherpesvirus 1; assay: Antiviral activity against Herpes simplex virus 1 TK-KOS-ACV infected in human HELF cells assessed as reduction in virus-induced cytopathogenicity incubated for 7 days by microscopic analysis; type: functional, organism-based
# [28] = test system: Sindbis virus; assay: Antiviral activity against Sindbis virus infected in vero cells assessed as reduction in virus-induced cytopathogenicity incubated for 7 days by microscopic analysis; type: functional, organism-based
# [29] = test system: MCF7; assay: Induction of apoptosis in human MCF7 cells assessed as early apoptotic cells at 2 times of cytotoxic IC50 incubated for 24 hrs by annexin V staining based inverted phase contrast fluorescence microscopy (reference value: 0 %); type: functional
# [30] = test system: Human alphaherpesvirus 3; assay: Antiviral activity against thymidine kinase positive Varicella zoster virus infected in human HELF cells assessed as reduction in virus-induced cytopathogenicity incubated for 7 days by Giemsa staining based microscopic analysis; type: functional, organism-based; conditions: Human alphaherpesvirus 3, HELF, 168 h
# [31] = test system: Reovirus sp.; assay: Antiviral activity against Reovirus infected in vero cells assessed as reduction in virus-induced cytopathogenicity incubated for 7 days by microscopic analysis; type: functional, organism-based
# [32] = test system: Human alphaherpesvirus 3; assay: Antiviral activity against thymidine kinase deficient Varicella zoster virus infected in human HELF cells assessed as reduction in virus-induced cytopathogenicity incubated for 7 days by Giemsa staining based microscopic analysis; type: functional, organism-based; conditions: Human alphaherpesvirus 3, HELF, 168 h
# [33] = test system: Cytomegalovirus; assay: Antiviral activity against Cytomegalovirus AD169 infected in human HELF cells assessed as reduction in virus-induced cytopathogenicity incubated for 7 days by Giemsa staining based microscopic analysis; type: functional, organism-based; conditions: Human betaherpesvirus 5, AD169, HELF, 168 h
# Procedure, shortened: (§3)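 Confluent HEL fibroblasts infected with CMV (Davis or AD-169) at 100 PFU/well for 2 h. Residual virus removed, then medium with graded compound concentrations added (duplicate). Incubated 7 days at 37 °C. Cytopathogenicity scored microscopically after ethanol fixation and Giemsa staining. EC50 read from plots of % cytopathogenicity versus concentration.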
# [34] = test system: Coxsackievirus B4; assay: Antiviral activity against Human coxsackievirus B4 infected in vero cells assessed as reduction in virus-induced cytopathogenicity incubated for 7 days by microscopic analysis; type: functional, organism-based
# [35] = test system: MCF7; assay: Induction of apoptosis in human MCF7 cells assessed as necrotic cells at 2 times of cytotoxic IC50 incubated for 24 hrs by annexin V staining based inverted phase contrast fluorescence microscopy (reference value: 0 %); type: functional
# [36] = test system: Cytomegalovirus; assay: Antiviral activity against Cytomegalovirus Davis infected in human HELF cells assessed as reduction in virus-induced cytopathogenicity incubated for 7 days by Giemsa staining based microscopic analysis; type: functional, organism-based; conditions: Human betaherpesvirus 5, Davis, 168 h; procedure, shortened: as §3
# [37] = test system: MCF7; assay: Upregulation of HIF1alpha in human MCF7 cells at cytotoxic IC50 incubated for 24 and 48 hrs by Western blot analysis; type: functional, cell-based
# [38] = as §2; type: cell-based, Canis lupus familiaris; conditions: MDCK cells
smiles,measurement,setting,value
O=C1O[C@H]([C@@H](O)Cn2ccnn2)C(OCc2ccccc2)=C1OCc1ccccc1,IC50,[1],> 100 µM
same,IC50,[2],> 100 µM
same,MCC at 72 h,[3],> 100 µM
same,IC50,[4],> 100 µM
same,IC50,[5],> 100 µM
same,IC50,[6],0.61 µM
same,EC50,[7],> 100 µM
same,IC50,[8],> 100 µM
same,IC50,[9],> 100 µM
same,EC50,[10],53.9 µM
same,EC50,"[11]; Influenza A virus, A/Ned/378/05(H1N1), MDCK, 168 h",75 µM
same,CC50,[12],> 100 µM
same,EC50,[13],35.1 µM
same,EC50,[14],45 µM
same,EC50,[15],> 100 µM
same,IC50,[16],> 100 µM
CCCCCCCCCCc1cn(C[C@H](O)[C@H]2OC(=O)C(OCc3ccccc3)=C2OCc2ccccc2)nn1,Activity,[17],Active
same,Activity,[18],8.76%
same,IC50,[1],22.9 µM
same,IC50,[2],6.75 µM
same,IC50,[4],0.08 µM
same,Activity,[19],1.68%
same,Activity,[20],inactive
same,IC50,[5],45.1 µM
same,Activity,[21],13.4%
same,Activity,[22],35.3%
same,Activity,[23],inactive
same,IC50,[6],> 100 µM
same,Activity,[24],inactive
same,MCC at 72 h,[25],20 µM
same,Activity,[7],inactive
same,IC50,[8],40.3 µM
same,Activity,[26],inactive
same,Activity,[27],inactive
same,Activity,[28],inactive
same,IC50,[9],28.8 µM
same,Activity,[10],inactive
same,Activity,[29],0%
same,EC50,[30],7.76 µM
same,Activity,[31],inactive
same,EC50,[32],10.7 µM
same,EC50,[33],> 4 µM
same,Activity,[11],inactive
same,Activity,[34],inactive
same,Activity,[13],inactive
same,Activity,[35],11.36%
same,Activity,[14],inactive
same,EC50,[36],> 4 µM
same,Activity,[37],Active
same,Activity,[15],inactive
same,IC50,[16],12.2 µM
NC(=O)c1ncn([C@@H]2O[C@H](CO)[C@@H](O)[C@H]2O)n1 [RIBAVIRIN],MCC at 72 h,[3],> 100 µM
same,MCC at 72 h,[25],> 250 µM
same,EC50,[7],4.6 µM
same,EC50,[10],1.4 µM
same,EC50,[11],8.9 µM
same,CC50 at 72 h,[38],> 100 µM
same,EC50,[13],18.2 µM
same,EC50,[14],2.3 µM
same,EC50,[15],5.6 µM
